Measured values taken from ChEMBL document CHEMBL1157510, “Bioactive cembrane diterpenoids of Anisomeles indica” (J Nat Prod, 2008).
The source made the active and inactive calls. The rule behind the calls is not given here.

Columns and labels:
MCF7 = test: Cytotoxicity against human MCF7 cells after 3 days by MTT assay; type: functional, cell-based; settings: for IC50: MCF7, 72 h
In short: (§1)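 Freshly trypsinized cells were seeded at 5000-10 000 per well, and compounds were added from DMSO stocks. After 3 days of culture, attached cells were given MTT (0.5 mg/mL, 1 h) and then solubilized in DMSO. Absorbance was read at 550 nm. IC50 is the concentration that cut cell growth by 50%. Values are the mean of two to three separate experiments, each in triplicate.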

[1] = (§2) Cytotoxicity against human Hep3B cells after 3 days by MTT assay; type: functional, cell-based, Hep 3B2; settings: 72 h; in short: as §1
A549 = test: Cytotoxicity against human A549 cells after 3 days by MTT assay; type: functional, cell-based; settings: for IC50: A549, 72 h; in short: as §1
Platelet [2] = test: Inhibition of collagen-induced human platelet aggregation by light transmission aggregometer; type: functional, cell-based
In short: (§3)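 Human platelet suspension was preincubated with DMSO or compound at 37 °C for 3 min, stirring at 1200 rpm, before the activator was added. Aggregation was followed turbidimetrically in a light-transmission aggregometer.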

HepG2 = test: Cytotoxicity against human HepG2 cells after 3 days by MTT assay; type: functional, cell-based; settings: for IC50: HepG2, 72 h; in short: as §1
MDA-MB-231 = test: Cytotoxicity against human MDA-MB-231 cells after 3 days by MTT assay; type: functional, cell-based; settings: for IC50: MDA-MB-231, 72 h; in short: as §1
Platelet [3] = test: Inhibition of thrombin-induced human platelet aggregation by light transmission aggregometer; type: functional, cell-based; in short: as §3
Hep 3B2 = test: as §2; type: functional, cell-based; in short: as §1

IC50 (Platelet [2]) [µM]	IC50 (Platelet [3]) [µM]	Compound	IC50 (MCF7) [µM]	IC50 [1] [µM]	IC50 (A549) [µM]	IC50 (HepG2) [µM]	IC50 (MDA-MB-231) [µM]	Activity (MCF7)	Activity (Hep 3B2)	Activity (A549)	Activity (Platelet [2])	Activity (HepG2)	Activity (MDA-MB-231)	Activity (Platelet [3])
> 100	4.8	C=C1C(=O)O[C@H]2/C=C(\C)C[C@@H]3C=C(CC[C@H]4O[C@@]4(C)CC[C@H]12)C(=O)O3	> 10	9.3	8.8	10	> 10	–	–	–	–	–	–	–
–	–	C=C1C(=O)O[C@H]2/C=C(\C)C[C@@H]3C=C(CC[C@@H](OO)C(=C)CC[C@H]12)C(=O)O3	–	–	–	–	–	inactive	inactive	inactive	inactive	inactive	inactive	inactive
153	> 100	CC(=O)Oc1ccccc1C(=O)O [ASPIRIN]	–	–	–	–	–	–	–	–	–	–	–	–
> 100	20	C=C1C(=O)O[C@H]2/C=C(\C)C[C@@H]3C=C(C/C=C/[C@@](C)(O)CC[C@H]12)C(=O)O3	> 10	> 10	9.9	10	> 10	–	–	–	–	–	–	–
19.7	> 100	C=C1C(=O)O[C@H]2/C=C(\C)C[C@@H]3C=C(CC/C=C(\C)CC[C@H]12)C(=O)O3	9.5	7.4	9.6	10	9.5	–	–	–	–	–	–	–
–	–	COc1cccc2c1C(=O)c1c(O)c3c(c(O)c1C2=O)C[C@@](O)(C(=O)CO)C[C@@H]3O[C@H]1C[C@H](N)[C@H](O)[C@H](C)O1 [DOXORUBICIN]	–	0.48	0.4	0.82	0.07	–	–	–	–	–	–	–
–	–	C=C1CC[C@H]2C(=C)C(=O)O[C@@H]2/C=C(\C)C[C@H]2C=C(CCC1=O)C(=O)O2	> 10	> 10	> 10	10	9.8	–	–	–	inactive	–	–	inactive
41.9	> 100	C=C1CC[C@@H]2C(=C)C(=O)O[C@H]2/C=C(\C)C[C@@H]2C=C(CC[C@H]1O)C(=O)O2	–	–	–	–	–	inactive	inactive	inactive	–	inactive	inactive	–

Compound	IC50 (Platelet [2]) [µM]	IC50 (Platelet [3]) [µM]	IC50 (MCF7) [µM]	IC50 [1] [µM]	IC50 (A549) [µM]	IC50 (HepG2) [µM]	IC50 (MDA-MB-231) [µM]	Activity (MCF7)	Activity (Hep 3B2)	Activity (A549)	Activity (Platelet [2])	Activity (HepG2)	Activity (MDA-MB-231)	Activity (Platelet [3])
C=C1C(=O)O[C@H]2/C=C(\C)C[C@@H]3C=C(C/C=C/[C@@](C)(OO)CC[C@H]12)C(=O)O3	> 100	11.9	–	–	–	–	–	inactive	inactive	inactive	–	inactive	inactive	–
